According to ChEMBL document CHEMBL3421622, “New organochalcogen multitarget drug: synthesis and antioxidant and antitumoral activities of chalcogenozidovudine derivatives” (J Med Chem, 2015):
Activity calls are given as the source filed them. The rule behind the calls is not given here.

Experiments:
[1] = Antioxidant activity assessed as thiol peroxidase-like activity assessed as time required to oxidize 50% of benzenethiol during reduction of hydrogen peroxide measured for 180 secs by UV spectroscopic analysis; conditions: 0.05 h
[2] = test system: Brain; assay: Antioxidant activity in Wistar rat brain assessed as inhibition of TBARS formation at 200 uM after 60 mins by spectrophotometric method relative to control; format: functional
In short: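 Adult male Wistar rat brain (250−350 g) homogenized 1:10 w/v in 10 mM Tris-HCl pH 7.4 and spun at 2000 rpm for 10 min; low-speed supernatant (S1) used. Blank lacked Fe. TBARS read at 532 nm against MDA standard. Three experiments.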

[3] = test system: 5637; assay: Downregulation of survivin mRNA expression in human 5637 cells at 100 uM after 48 hrs by real-time PCR analysis relative to control; format: functional, cell-based
In short: (§1)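 5637 cells seeded at 2 × 10^5 per well and grown 24 h. Treated with 50 or 100 μM for 48 h, washed in PBS, RNA extracted. Bax, Bcl-2, caspase-9 and survivin mRNA measured by real-time PCR; Bax:Bcl-2 ratio derived. Experiments in triplicate.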

[4] = test system: 5637; assay: Induction of apoptosis in human 5637 cells assessed as DNA fragmentation at 50 to 100 uM after 48 hrs by TUNEL assay relative to control; format: functional, cell-based
In short: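 5637 cells treated 48 h, then collected and fixed. TdT-mediated BrdU labelling of fragmented DNA, detected with TMR-anti-BrdU after 30 min staining in the dark at room temperature. TUNEL-positive cells counted by flow cytometry.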

[5] = test system: Liver; assay: Toxicity in rat liver slices assessed as change in ALT release relative to control; conditions: in vitro
[6] = test system: 5637; assay: Induction of apoptosis in human 5637 cells assessed as ratio of Bax mRNA to Bcl2 mRNA level at 100 uM after 48 hrs by real-time PCR analysis (reference value: 0.08 to 0.13); format: functional
In short: as §1

[7] = test system: Liver; assay: Toxicity in rat liver assessed as effect on cell viability at 50 to 200 uM after 2 hrs by MTT reduction assay relative to control
In short: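 Liver slices from healthy adult rats preincubated 10 min in Krebs Ringer pH 7.4. Compound added to 200, 100 or 50 μM final for 2 h at 37 °C. MTT (5 mg/mL) added for 30 min at 37 °C, formazan dissolved in DMSO, absorbance read at 570 and 700 nm. Expressed as % of untreated; three experiments.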

[8] = Antioxidant activity assessed as thiol peroxidase-like activity assessed as time required to oxidize 50% of benzenethiol during reduction of hydrogen peroxide measured for 180 secs by UV spectroscopic analysis relative to control; conditions: 0.05 h
[9] = test system: 5637; assay: Cytotoxicity against human 5637 cells assessed as growth inhibition after 48 hrs by MTT assay; format: functional, cell-based; conditions: Homo sapiens, 5637, 48 h
In short: (§2)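 5637 cells in log phase, seeded at 2 × 10^4 per well and grown 24 h. Exposed for 24, 48 or 72 h to 200−12.5 μM in DMSO (final ≤0.25%, vehicle group included). MTT added for 3 h, formazan dissolved in DMSO, read at 492 nm. Growth inhibition = [1 − Abs treated/Abs control] × 100%. […] Three independent experiments.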

[10] = test system: 5637; assay: Induction of apoptosis in human 5637 cells assessed as ratio of Bax mRNA to Bcl2 mRNA level at 50 uM after 48 hrs by real-time PCR analysis (reference value: 0.08 to 0.13); format: functional
In short: as §1

[11] = test system: 5637; assay: Cytotoxicity against human 5637 cells assessed as growth inhibition at 50 uM after 48 hrs by MTT assay relative to control; format: functional; conditions: Homo sapiens, 5637, 48 h; read-out: GI
In short: as §2

[12] = test system: 5637; assay: Upregulation of caspase-9 mRNA expression in human 5637 cells at 100 uM after 48 hrs by real-time PCR analysis relative to control; format: functional, cell-based
In short: as §1

[13] = test system: 5637; assay: Induction of apoptosis in human 5637 cells assessed as early and late apoptotic cells at 100 uM after 48 hrs by annexin V-PE/7-AAD staining-based flow cytometric analysis (reference value: 7.36%); format: functional
[14] = test system: 5637; assay: Downregulation of Bcl2 mRNA expression in human 5637 cells at 100 uM after 48 hrs by real-time PCR analysis relative to control; format: functional, cell-based
In short: as §1

[15] = test system: Liver; assay: Toxicity in rat liver assessed as change in AST release relative to control; format: tissue-based
[16] = test system: 5637; assay: Cytotoxicity against human 5637 cells assessed as growth inhibition at 100 to 200 uM after 48 hrs by MTT assay relative to control; format: functional
In short: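 5637 bladder carcinoma cells in DMEM with 10% FBS, seeded 2 × 10^4/well, grown 24 h at 37 °C, 5% CO2. Exposed to 200–12.5 μM from DMSO stocks (final DMSO ≤0.25%, solvent control) for 48 h. MTT added for 3 h, formazan dissolved in DMSO, read at 492 nm. Growth inhibition = [1 − Abs treated/Abs control] × 100%. Three independent experiments.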

[17] = test system: 5637; assay: Cytotoxicity against human 5637 cells assessed as dead cells at 100 uM after 48 hrs by calcein/ethidium bromide staining-based fluorescence microscopic analysis relative to control; format: functional, cell-based
In short: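 5637 bladder carcinoma cells (DMEM, 10% FBS) seeded at 2 × 10^4 per well and grown 24 h. Exposed to 100 or 50 μM compound for 48 h. Washed, then stained with calcein (live, green) and ethidium homodimer (dead, red). Scored by multicolor fluorescence microscopy.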

[18] = test system: 5637; assay: Induction of apoptosis in human 5637 cells at 50 uM after 48 hrs by annexin V-PE/7-AAD staining-based flow cytometric analysis (reference value: 7.36%); format: functional
[19] = test system: 5637; assay: Cytotoxicity against human 5637 cells assessed as growth inhibition at 12.5 to 200 uM after 48 hrs by MTT assay relative to control; format: functional
In short: as §2

SMILES	t50 [1]	inhibition at 200 µM ([2]; 1 h)	Activity [3]	Activity [4]	inhibition [2]	Activity [5]	Ratio [6]	Activity [7]	fold change (FC) [8]	IC50 [9]	Ratio [10]	inhibition of growth at 50 µM [11]	Activity [12]	Activity [13]	Activity [14]	Activity [15]	growth inhibition (GI) [16]	Activity [17]	Activity [18]	growth inhibition (GI) [19]
Cc1cn([C@H]2C[C@H](N=[N+]=[N-])[C@@H](C[Se]c3cccc4ccccc34)O2)c(=O)[nH]c1=O	66.3 min	80%	–	–	–	–	–	–	–	–	–	–	–	–	–	–	–	–	–	–
Cc1ccc([Se]C[C@H]2O[C@@H](n3cc(C)c(=O)[nH]c3=O)C[C@@H]2N=[N+]=[N-])cc1	22.5 min	–	Active	Active	Active	Non-toxic	19.4	Non-toxic	4	51.6 µM	0.5	50%	Active	89.6%	Active	Non-toxic	–	–	–	–
Cc1cn([C@H]2C[C@H](N=[N+]=[N-])[C@@H](C[Se]c3ccccc3)O2)c(=O)[nH]c1=O	56.4 min	–	Active	Active	Active	Non-toxic	10.6	Non-toxic	–	78.9 µM	1.45	–	Active	90.74%	Active	Non-toxic	>50%	–	–	–
Cc1cn([C@H]2C[C@H](N=[N+]=[N-])[C@@H](C[Se]c3ccc(Cl)cc3)O2)c(=O)[nH]c1=O	15.2 min	–	Active	Active	Active	Non-toxic	4.8	Non-toxic	4	40.4 µM	0.9	50%	Active	92.8%	Active	Non-toxic	–	Active	71.12%	–
Cc1cn([C@H]2C[C@H](N=[N+]=[N-])[C@@H](CO)O2)c(=O)[nH]c1=O [ZIDOVUDINE]	66.5 min	–	–	inactive	–	Non-toxic	–	–	–	7 µM	–	50%	–	–	Active	Non-toxic	–	inactive	7.74%	>50%
Cc1cc(C)c([Se]C[C@H]2O[C@@H](n3cc(C)c(=O)[nH]c3=O)C[C@@H]2N=[N+]=[N-])c(C)c1	97.5 min	–	–	–	Active	–	–	–	–	–	–	–	–	–	–	–	–	–	–	–
